# In ChEMBL document CHEMBL1127799, “Derivatives of a novel cyclopeptolide. 1. Synthesis, antifungal activity, and structure-activity relationships” (1994):
# Legend:
# Type in all cases: functional
# Candida albicans [1] = experiment: Tested for minimum inhibitory concentration against Candida albicans 124 (Candida albicans) at pH of 4.5.
# Method in brief: (§1)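 Broth microdilution in malt extract broth, initial pH 4.5 or 6.5, with 1×10^3 CFU per 0.2 mL well of thawed stored cultures. Compound stocks were made in 5% DMSO/0.2% Tween 80 and diluted to final 0.05–100 μg/mL. Plates were incubated 48 h at 30 °C and read macroscopically. MIC was the lowest concentration with no detectable growth. Vehicle-only wells served as controls.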
# Candida albicans [2] = experiment: Tested for minimum inhibitory concentration against Candida albicans 124 (Candida albicans) at pH of 6.5.; method in brief: as §1
# [3] = test system: Meyerozyma guilliermondii; experiment: Tested for minimum inhibitory concentration against Candida guilliermondii 80 (C.g) at pH of 6.5.; method in brief: as §1
# [4] = test system: Meyerozyma guilliermondii; experiment: Tested for minimum inhibitory concentration against Candida guilliermondii 80 (C.g) at pH of 4.5.; method in brief: as §1
# Pichia kudriavzevii [5] = experiment: Tested for minimum inhibitory concentration against Candida krusei 132 (C.k) at pH of 4.5.; method in brief: as §1
# Pichia kudriavzevii [6] = experiment: Tested for minimum inhibitory concentration against Candida krusei 132 (C.k) at pH of 6.5.; method in brief: as §1
# Candida tropicalis [7] = experiment: Tested for minimum inhibitory concentration against Candida tropicalis 43 (C.t) at pH of 4.5.; method in brief: as §1
# Candida tropicalis [8] = experiment: Tested for minimum inhibitory concentration against Candida tropicalis 43 (C.t) at pH of 6.5.; method in brief: as §1
SMILES,MIC (Candida albicans [1]),MIC (Candida albicans [2]),MIC [3],MIC [4],MIC (Pichia kudriavzevii [5]),MIC (Pichia kudriavzevii [6]),MIC (Candida tropicalis [7]),MIC (Candida tropicalis [8])
CC[C@@H](C)[C@H]1C(=O)NCC(=O)N(C)[C@@H](C(C)C)C(=O)N[C@@H](Cc2ccc(OC)cc2)C(=O)O[C@H](C)C(=O)N2CCCC[C@H]2C(=O)N(C)[C@@H](C(C)C)C(=O)N[C@@H](C(C)C)C(=O)N(C)[C@@H](CCOC(=O)c2ccccc2C(=O)O)C(=O)N(C)[C@@H]([C@@H](C)CC)C(=O)N1C,> 100 µg/mL,> 100 µg/mL,> 100 µg/mL,> 100 µg/mL,> 100 µg/mL,> 100 µg/mL,> 100 µg/mL,> 100 µg/mL
CC[C@H](C)[C@H]1C(=O)NCC(=O)N(C)[C@@H](C(C)C)C(=O)N[C@@H](Cc2ccc(OC)cc2)C(=O)N[C@@H](C)C(=O)N[C@@H](C)C(=O)N2CCCC[C@H]2C(=O)N(C)[C@@H](C(C)C)C(=O)N[C@@H](C(C)C)C(=O)N(C)[C@@H](CC(=O)O)C(=O)N(C)[C@@H]([C@@H](C)CC)C(=O)N1C,> 100 µg/mL,> 100 µg/mL,> 100 µg/mL,> 100 µg/mL,> 100 µg/mL,> 100 µg/mL,> 100 µg/mL,> 100 µg/mL
CC[C@@H](C)[C@H]1C(=O)NCC(=O)N(C)[C@@H](C(C)C)C(=O)N[C@@H](Cc2ccc(OC)cc2)C(=O)O[C@H](C)C(=O)N2CCCC[C@H]2C(=O)N(C)[C@@H](C(C)C)C(=O)N[C@@H](C(C)C)C(=O)N(C)[C@@H](CCO)C(=O)N(C)[C@@H]([C@@H](C)CC)C(=O)N1C,> 100 µg/mL,> 100 µg/mL,> 100 µg/mL,> 100 µg/mL,> 100 µg/mL,> 100 µg/mL,> 100 µg/mL,> 100 µg/mL
CC[C@@H](C)[C@H]1C(=O)NCC(=O)N(C)[C@@H](C(C)C)C(=O)N[C@@H](Cc2ccc(OC)cc2)C(=O)O[C@H](C)C(=O)N2CCCC[C@H]2C(=O)N(C)[C@@H](C(C)C)C(=O)N[C@@H](C(C)C)C(=O)N(C)[C@@H](CCOC(C)=O)C(=O)N(C)[C@@H]([C@@H](C)CC)C(=O)N1C,12.5 µg/mL,50 µg/mL,> 100 µg/mL,> 100 µg/mL,> 100 µg/mL,> 100 µg/mL,100 µg/mL,> 100 µg/mL
CC[C@H](C)[C@H]1C(=O)NCC(=O)N(C)[C@@H](C(C)C)C(=O)N[C@@H](Cc2ccc(OC)cc2)C(=O)N[C@@H](C)C(=O)N[C@H](C)C(=O)N2CCCC[C@H]2C(=O)N(C)[C@@H](C(C)C)C(=O)N[C@@H](C(C)C)C(=O)N(C)[C@@H](CC(=O)O)C(=O)N(C)[C@@H]([C@@H](C)CC)C(=O)N1C,12.5 µg/mL,> 100 µg/mL,> 100 µg/mL,50 µg/mL,> 100 µg/mL,> 100 µg/mL,100 µg/mL,> 100 µg/mL
CC[C@@H](C)[C@H]1C(=O)NCC(=O)N(C)[C@@H](C(C)C)C(=O)N[C@@H](Cc2ccc(OC)cc2)C(=O)O[C@H](C)C(=O)N2CCCC[C@H]2C(=O)N(C)[C@@H](C(C)C)C(=O)N[C@@H](C(C)C)C(=O)N(C)[C@@H](CC(=O)NCCN(C)C)C(=O)N(C)[C@@H]([C@@H](C)CC)C(=O)N1C,> 100 µg/mL,> 100 µg/mL,> 100 µg/mL,> 100 µg/mL,> 100 µg/mL,> 100 µg/mL,> 100 µg/mL,> 100 µg/mL
CC[C@@H](C)[C@H]1C(=O)NCC(=O)N(C)[C@@H](C(C)C)C(=O)N[C@@H](Cc2ccc(OC)cc2)C(=O)O[C@H](C)C(=O)N2CCCC[C@H]2C(=O)N(C)[C@@H](C(C)C)C(=O)N[C@@H](C(C)C)C(=O)N(C)[C@@H](CCCl)C(=O)N(C)[C@@H]([C@@H](C)CC)C(=O)N1C,> 100 µg/mL,> 100 µg/mL,> 100 µg/mL,> 100 µg/mL,> 100 µg/mL,> 100 µg/mL,> 100 µg/mL,> 100 µg/mL
CC[C@@H](C)[C@H]1C(=O)NCC(=O)N(C)[C@@H](C(C)C)C(=O)N[C@@H](Cc2ccc(OC)cc2)C(=O)O[C@H](C)C(=O)N2CCCC[C@H]2C(=O)N(C)[C@@H](C(C)C)C(=O)N[C@@H](C(C)C)C(=O)N(C)[C@@H](CC(=O)Nc2ccc(Br)cc2)C(=O)N(C)[C@@H]([C@@H](C)CC)C(=O)N1C,> 100 µg/mL,> 100 µg/mL,> 100 µg/mL,> 100 µg/mL,> 100 µg/mL,> 100 µg/mL,> 100 µg/mL,> 100 µg/mL
CC[C@@H](C)[C@H]1C(=O)NCC(=O)N(C)[C@@H](C(C)C)C(=O)N[C@@H](Cc2ccc(O)cc2)C(=O)O[C@H](C)C(=O)N2CCCC[C@H]2C(=O)N(C)[C@@H](C(C)C)C(=O)N[C@@H](C(C)C)C(=O)N(C)[C@@H](CC(=O)O)C(=O)N(C)[C@@H]([C@@H](C)CC)C(=O)N1C,> 100 µg/mL,50 µg/mL,100 µg/mL,> 100 µg/mL,> 100 µg/mL,100 µg/mL,> 100 µg/mL,100 µg/mL
CC[C@@H](C)[C@H]1C(=O)NCC(=O)N(C)[C@@H](C(C)C)C(=O)N[C@@H](Cc2ccc(OC)cc2)C(=O)O[C@H](C)C(=O)N2CCCC[C@H]2C(=O)N(C)[C@@H](C(C)C)C(=O)N[C@@H](C(C)C)C(=O)N(C)[C@@H](CC(=O)OC(C)(C)C)C(=O)N(C)[C@@H]([C@@H](C)CC)C(=O)N1C,> 100 µg/mL,> 100 µg/mL,> 100 µg/mL,> 100 µg/mL,> 100 µg/mL,> 100 µg/mL,> 100 µg/mL,> 100 µg/mL
CC[C@H](C)[C@H]1C(=O)NCC(=O)N(C)[C@@H](C(C)C)C(=O)N[C@@H](Cc2ccc(OC)cc2)C(=O)N[C@@H](C)C(=O)N[C@H](C)C(=O)N2CCCC[C@H]2C(=O)N(C)[C@@H](C(C)C)C(=O)N[C@@H](C(C)C)C(=O)N(C)[C@@H](CC(=O)OC(C)(C)C)C(=O)N(C)[C@@H]([C@@H](C)CC)C(=O)N1C,> 100 µg/mL,–,–,> 100 µg/mL,> 100 µg/mL,–,> 100 µg/mL,–
CC[C@@H](C)[C@H]1C(=O)NCC(=O)N(C)[C@@H](C(C)C)C(=O)N[C@@H](Cc2ccc(OC)cc2)C(=O)O[C@@H](C)C(=O)N2CCCC[C@H]2C(=O)N(C)[C@@H](C(C)C)C(=O)N[C@@H](C(C)C)C(=O)N(C)[C@@H](CC(=O)O)C(=O)N(C)[C@@H]([C@@H](C)CC)C(=O)N1C,3.13 µg/mL,12.5 µg/mL,100 µg/mL,12.5 µg/mL,25 µg/mL,50 µg/mL,6.25 µg/mL,25 µg/mL

# Results, then the compound that gave them:
MIC (Candida albicans [1]),MIC (Candida albicans [2]),MIC [3],MIC [4],MIC (Pichia kudriavzevii [5]),MIC (Pichia kudriavzevii [6]),MIC (Candida tropicalis [7]),MIC (Candida tropicalis [8]),SMILES
> 100 µg/mL,> 100 µg/mL,> 100 µg/mL,> 100 µg/mL,> 100 µg/mL,> 100 µg/mL,> 100 µg/mL,> 100 µg/mL,CC[C@@H](C)[C@H]1C(=O)NCC(=O)N(C)[C@@H](C(C)C)C(=O)N[C@@H](Cc2ccc(OC)cc2)C(=O)O[C@H](C)C(=O)N2CCCC[C@H]2C(=O)N(C)[C@@H](C(C)C)C(=O)N[C@@H](C(C)C)C(=O)N(C)[C@@H](CC(=O)NC[Si](C)(C)C)C(=O)N(C)[C@@H]([C@@H](C)CC)C(=O)N1C
> 100 µg/mL,> 100 µg/mL,> 100 µg/mL,> 100 µg/mL,> 100 µg/mL,> 100 µg/mL,> 100 µg/mL,> 100 µg/mL,CCCCCCCCOC(=O)C[C@H]1C(=O)N(C)[C@@H]([C@@H](C)CC)C(=O)N(C)[C@@H]([C@H](C)CC)C(=O)NCC(=O)N(C)[C@@H](C(C)C)C(=O)N[C@@H](Cc2ccc(OC)cc2)C(=O)O[C@H](C)C(=O)N2CCCC[C@H]2C(=O)N(C)[C@@H](C(C)C)C(=O)N[C@@H](C(C)C)C(=O)N1C
> 100 µg/mL,> 100 µg/mL,> 100 µg/mL,> 100 µg/mL,> 100 µg/mL,> 100 µg/mL,> 100 µg/mL,> 100 µg/mL,CC[C@@H](C)[C@H]1C(=O)NCC(=O)N(C)[C@@H](C(C)C)C(=O)N[C@@H](Cc2ccc(OC)cc2)C(=O)O[C@H](C)C(=O)N2CCCC[C@H]2C(=O)N(C)[C@@H](C(C)C)C(=O)N[C@@H](C(C)C)C(=O)N(C)[C@@H](CCN=[N+]=[N-])C(=O)N(C)[C@@H]([C@@H](C)CC)C(=O)N1C
3.13 µg/mL,6.25 µg/mL,25 µg/mL,6.25 µg/mL,25 µg/mL,50 µg/mL,6.25 µg/mL,25 µg/mL,CC[C@@H](C)[C@H]1C(=O)NCC(=O)N(C)[C@@H](C(C)C)C(=O)N[C@@H](Cc2ccc(OC)cc2)C(=O)N[C@@H](C)C(=O)N2CCCC[C@H]2C(=O)N(C)[C@@H](C(C)C)C(=O)N[C@@H](C(C)C)C(=O)N(C)[C@@H](CC(=O)O)C(=O)N(C)[C@@H]([C@@H](C)CC)C(=O)N1C
50 µg/mL,> 100 µg/mL,> 100 µg/mL,> 100 µg/mL,> 100 µg/mL,> 100 µg/mL,> 100 µg/mL,> 100 µg/mL,CC[C@@H](C)[C@H]1C(=O)NCC(=O)N(C)[C@@H](C(C)C)C(=O)N[C@@H](Cc2ccc(OCc3ccccc3)cc2)C(=O)O[C@H](C)C(=O)N2CCCC[C@H]2C(=O)N(C)[C@@H](C(C)C)C(=O)N[C@@H](C(C)C)C(=O)N(C)[C@@H](CC(=O)O)C(=O)N(C)[C@@H]([C@@H](C)CC)C(=O)N1C
12.5 µg/mL,100 µg/mL,> 100 µg/mL,25 µg/mL,> 100 µg/mL,> 100 µg/mL,25 µg/mL,> 100 µg/mL,CC[C@@H](C)[C@H]1C(=O)NCC(=O)N(C)[C@@H](C(C)C)C(=O)N[C@@H](Cc2ccc(OCC(=O)O)cc2)C(=O)O[C@H](C)C(=O)N2CCCC[C@H]2C(=O)N(C)[C@@H](C(C)C)C(=O)N[C@@H](C(C)C)C(=O)N(C)[C@@H](CC(=O)O)C(=O)N(C)[C@@H]([C@@H](C)CC)C(=O)N1C
